Data as given in ChEMBL document CHEMBL3813677, “Structure-Activity Relationship Studies and Molecular Modeling of Naphthalene-Based Sphingosine Kinase 2 Inhibitors” (ACS Med Chem Lett, 2016).

Experiments:
[1] = target: T1, Sphingosine kinase 2 (Homo sapiens) (UniProt Q9NRA0); test: Inhibition of human recombinant SphK2 remaining enzyme activity at 1 uM using sphingosine as substrate incubated for 20 mins by scintillation counting analysis in presence of [gamma-32P]ATP
T1 sequence (whole entry): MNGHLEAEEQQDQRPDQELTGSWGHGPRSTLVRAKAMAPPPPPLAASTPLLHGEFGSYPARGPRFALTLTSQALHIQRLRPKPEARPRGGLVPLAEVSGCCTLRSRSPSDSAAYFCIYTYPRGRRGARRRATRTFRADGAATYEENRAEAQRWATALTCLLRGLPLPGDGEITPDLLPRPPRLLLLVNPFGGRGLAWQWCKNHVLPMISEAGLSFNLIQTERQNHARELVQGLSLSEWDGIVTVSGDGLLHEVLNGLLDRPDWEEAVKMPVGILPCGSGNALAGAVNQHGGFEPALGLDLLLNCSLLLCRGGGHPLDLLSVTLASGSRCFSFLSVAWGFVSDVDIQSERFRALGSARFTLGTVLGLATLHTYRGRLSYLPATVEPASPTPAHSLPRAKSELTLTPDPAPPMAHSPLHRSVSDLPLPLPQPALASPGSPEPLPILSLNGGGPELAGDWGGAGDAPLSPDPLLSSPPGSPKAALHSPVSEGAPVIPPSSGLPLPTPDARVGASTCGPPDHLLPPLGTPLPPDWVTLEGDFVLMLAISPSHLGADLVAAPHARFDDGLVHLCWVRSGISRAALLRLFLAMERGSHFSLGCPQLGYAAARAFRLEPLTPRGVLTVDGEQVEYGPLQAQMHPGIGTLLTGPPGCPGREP

Sphingosine kinase 1 = Sphingosine kinase 1 (Homo sapiens, UniProt Q9NYA1); test: Inhibition of human recombinant SphK1 using sphingosine as substrate incubated for 20 mins by scintillation counting analysis in presence of [gamma-32P]ATP
Sphingosine kinase 2 = target: T2, Sphingosine kinase 2 (Homo sapiens, UniProt Q9NRA0); test: Inhibition of human recombinant SphK2 using sphingosine as substrate incubated for 20 mins by scintillation counting analysis in presence of [gamma-32P]ATP
T2 sequence (Q9NRA0 whole entry): T1 sequence (whole entry)

Homo sapiens = species on record: Homo sapiens; test: Selectivity ratio of Ki for human recombinant SphK1 to Ki for human recombinant SphK2
Outline: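 Recombinant human SphK1 and SphK2. Inhibitory constants came from kinetic analysis of S1P production, with sphingosine concentration varied and ATP held at a fixed concentration, run with and without inhibitor. Selectivity was taken as the ratio of the two enzymes' constants.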

Sphingosine kinase 1, sequence (Q9NYA1 whole entry): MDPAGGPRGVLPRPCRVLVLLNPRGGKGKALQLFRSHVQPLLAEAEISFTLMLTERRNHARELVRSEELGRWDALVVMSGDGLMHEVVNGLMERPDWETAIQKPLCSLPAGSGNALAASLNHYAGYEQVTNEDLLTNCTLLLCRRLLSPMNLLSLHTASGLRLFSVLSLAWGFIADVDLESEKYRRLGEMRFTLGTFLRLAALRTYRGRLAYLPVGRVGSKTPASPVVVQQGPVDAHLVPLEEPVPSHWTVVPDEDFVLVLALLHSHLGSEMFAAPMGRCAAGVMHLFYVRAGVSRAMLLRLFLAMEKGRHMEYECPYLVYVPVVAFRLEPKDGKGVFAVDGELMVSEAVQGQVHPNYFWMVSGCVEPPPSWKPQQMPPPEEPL

SMILES	Activity [1] [%]	Ki (Sphingosine kinase 1) [nM]	Ki (Sphingosine kinase 2) [nM]	Ratio Ki (Homo sapiens)
Cc1ccc(S(=O)(=O)Oc2ccc3cc(-c4noc([C@@H]5CCCN5C(=N)N)n4)ccc3c2)cc1	89			
CCCCCCCOc1ccc2cc(-c3noc([C@@H]4CCCN4C(=N)N)n3)ccc2c1	83			
CCCCCCOc1ccc2cc(-c3noc([C@@H]4CCCN4C(=N)N)n3)ccc2c1	64	> 10000	3800	> 2.6
N=C(N)N1CCC[C@H]1c1nc(-c2ccc3cc(OCC4CCCC4)ccc3c2)no1	57			
N#Cc1ccc(COc2ccc3cc(-c4noc([C@@H]5CCCN5C(=N)N)n4)ccc3c2)cc1	43			
CC1(C)CCC(C)(C)c2cc(COc3ccc4cc(-c5noc([C@@H]6CCCN6C(=N)N)n5)ccc4c3)ccc21	104			
N=C(N)N1CCC[C@H]1c1nc(-c2ccc3cc(OCc4ccc(-c5ccccc5)cc4)ccc3c2)no1	51			
CC(C)COc1ccc2cc(-c3noc([C@@H]4[C@@H](O)CCN4C(=N)N)n3)ccc2c1	53	930	980	0.9
CCCCCOc1ccc2cc(-c3noc([C@@H]4[C@@H](O)CCN4C(=N)N)n3)ccc2c1	46	730	900	0.8
CC(C)COc1ccc2cc(-c3noc([C@@H]4CCCN4C(=N)N)n3)ccc2c1	74			
CCCCCCCCc1ccc(-c2noc([C@@H]3CCCN3C(=N)N)n2)cc1	61		1400	
COCCCOc1ccc2cc(-c3noc([C@@H]4CCCN4C(=N)N)n3)ccc2c1	109			
N=C(N)N1CCC[C@H]1c1nc(-c2ccc3cc(O)ccc3c2)no1	106			
CCCCCOc1ccc2cc(-c3noc([C@@H]4CCCN4C(=N)N)n3)ccc2c1	51	7200	980	7.3
N=C(N)N1CCC[C@H]1c1nc(-c2ccc3cc(OCC(=O)c4ccc(-c5ccccc5)cc4)ccc3c2)no1	77			

More lines, now with the values ahead:

Activity [1] [%]	Ki (Sphingosine kinase 1) [nM]	Ki (Sphingosine kinase 2) [nM]	Ratio Ki (Homo sapiens)	SMILES
103				N=C(N)N1CCC[C@H]1c1nc(-c2ccc3cc(OCC(=O)c4ccccc4)ccc3c2)no1
35				N=C(N)N1CCC[C@H]1c1nc(-c2ccc3cc(OCc4ccc(Br)cc4)ccc3c2)no1
46				N=C(N)N1CCC[C@H]1c1nc(-c2ccc3cc(OCc4cccc(Cl)c4)ccc3c2)no1
30				N=C(N)N1CCC[C@H]1c1nc(-c2ccc3cc(OCCc4ccc(C(F)(F)F)cc4)ccc3c2)no1
69				CCCCOc1ccc2cc(-c3noc([C@@H]4CCCN4C(=N)N)n3)ccc2c1
94				Cc1ccc(COc2ccc3cc(-c4noc([C@@H]5CCCN5C(=N)N)n4)ccc3c2)cc1
97				N=C(N)N1CCC[C@H]1c1nc(-c2ccc3cc(OCc4ccccc4)ccc3c2)no1
56				N=C(N)N1CCC[C@H]1c1nc(-c2ccc3cc(OCc4ccc(Cl)cc4)ccc3c2)no1
49				N=C(N)N1CCC[C@H]1c1nc(-c2ccc3cc(OCc4cccc(Br)c4)ccc3c2)no1
65				N=C(N)N1CCC[C@H]1c1nc(-c2ccc3cc(OCC(=O)c4ccc(C(F)(F)F)cc4)ccc3c2)no1
81				N=C(N)N1CCC[C@H]1c1nc(-c2ccc3cc(OCc4cccc(C(F)(F)F)c4)ccc3c2)no1
118				COCCOc1ccc2cc(-c3noc([C@@H]4CCCN4C(=N)N)n3)ccc2c1
42		1020		N=C(N)N1CCC[C@H]1c1nc(-c2ccc3cc(OCc4ccc(C(F)(F)F)cc4)ccc3c2)no1
34				N=C(N)N1CCC[C@H]1c1nc(-c2ccc3cc(OCCc4cccc(C(F)(F)F)c4)ccc3c2)no1
47				N=C(N)N1CCC[C@H]1c1nc(-c2ccc3cc(OCCc4ccccc4C(F)(F)F)ccc3c2)no1
